# Laboratory results reported in the array DNA melting data of Ke et al. (doi:10.1101/2024.01.08.574731).
# Assays:
# [1] = folding enthalpy; higher = less favourable; fluorescence melt of hairpins on a sequencing array, two-state fit; conditions: sodium 0.088 M
# How it was run: (§1)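 Bootstrapped two-state fits yielded melting temperature and folding enthalpy for library hairpins. Cy3 fluorescence, with annealed Cy3 and quencher oligos, was imaged on a sequenced MiSeq flow cell in 50 mM Na-HEPES pH 8.0, 25 mM NaCl in 2.5 °C steps up to 60 °C, and normalised to pre-quench Cy3 and to control constructs. Four replicates were combined by inverse variance, and fitted temperatures were raised by 9.35 °C to match UV melts.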
# [2] = melting temperature; fluorescence melt of hairpins on a sequencing array, two-state fit, raised by 9.35 °C to match UV melts; conditions: sodium 0.088 M
# How it was run: as §1
Sequence,folding enthalpy [1],Tm [2]
GCCTTGCGAAAGCTGGGC (((..((....))..))),-25.9 kcal/mol,62.6 °C
GATCATCCATATGATC ((((((....)))))),-34.9 kcal/mol,47 °C
GCAATGCGAAAGCGGTGC (((..((....))..))),-21.7 kcal/mol,56.6 °C
CCCAAGAAATTGGG (((((....))))),-17.3 kcal/mol,45.3 °C
GATCAGCAATCTGATC ((((((....)))))),-32.5 kcal/mol,47.2 °C
GGTTCCGGAAACGGAATC (.(((((....))))).),-23.9 kcal/mol,51.4 °C
GTCGATGGAAACATCGGC (.(((((....))))).),-42.2 kcal/mol,56.1 °C
GAACGCGAAAGCGGATTC ((((((....)))..))),-15.8 kcal/mol,49.5 °C
GATCTAAGATTAGATC ((((((....)))))),-32.1 kcal/mol,37.5 °C
GGTGCTCGAAAGAGTACC (((.(((....))).))),-45.9 kcal/mol,60 °C
GTGAGCGAAAGCTTACAC ((((((....)))..))),-14 kcal/mol,49 °C
TGTATGAAAATACA (((((....))))),-11 kcal/mol,34.5 °C
GGTCGCGGAAACGCAACC (((.(((....))).))),-33.1 kcal/mol,51.6 °C
GTCAACGAAAGTTCTGAC ((((((....)))..))),-13.3 kcal/mol,25.9 °C
GGATCTGCGAAAGCATCC (((..(((....)))))),-14.9 kcal/mol,35.2 °C
GATCTCTCGAGAGATC ((((((....)))))),-40.5 kcal/mol,54.1 °C
GGTTGCGAAAGCAGTACC ((((((....)))..))),-16.9 kcal/mol,43.3 °C
GATCCTGGCTAGGATC ((((((....)))))),-38.3 kcal/mol,57.5 °C
GATGTGGGAAACCATATC (((.(((....))).))),-41.5 kcal/mol,43.2 °C
GATCGCAGTGGCGATC ((((((....)))))),-31.5 kcal/mol,67.5 °C
GTCAGTGAAAACTGAC ((((((....)))))),-35.6 kcal/mol,60.5 °C
GGTTCCGAAAGGATACC ((((((....))).))),-28.1 kcal/mol,48.8 °C
GAGATGACGAAAGTCCTC (((..(((....)))))),-11.7 kcal/mol,30 °C

Sequence,folding enthalpy [1],Tm [2]
GTAGGGGCGAAAGCCTAC (((..(((....)))))),-10.8 kcal/mol,37.9 °C
GCAGCCGAAAGGCGATGC ((((((....)))..))),-14.2 kcal/mol,53.2 °C
GATCAAGCTCTTGATC ((((((....)))))),-38.9 kcal/mol,48.3 °C
GGGACCGGAAACGATCCC ((((.((....)).)))),-45.8 kcal/mol,50.8 °C
GCAGACGAAAGTCAGTGC ((((((....)))..))),-19 kcal/mol,46.4 °C
GCTGCCGGAAACGGTGGC ((..(((....)))..)),-40 kcal/mol,55.1 °C
GGTGACGAAAGTCCAACC ((((((....)))..))),-18.2 kcal/mol,37.7 °C
GCTGAGCGAAAGCTGTGC ((..(((....)))..)),-17.8 kcal/mol,45.5 °C
GTTAAAGGAAACTTTGAC ((.((((....)))).)),-16.7 kcal/mol,33.2 °C
GGTAGGCGAAAGCCCACC (((.(((....))).))),-17.1 kcal/mol,51.9 °C
GATCAAGATTTTGATC ((((((....)))))),-28.5 kcal/mol,44.5 °C
GTAAGCGAAAGCTTTTAC ((((((....)))..))),-11.8 kcal/mol,29.7 °C
GATCCCCGAGGGATC ((((((...)))))),-31.8 kcal/mol,62 °C
GCGGAGCGAAAGCAACGC (((..((....))..))),-20.2 kcal/mol,66.9 °C
GCGAAGGGAAACTTTCGC (((((.(....).))))),-30.2 kcal/mol,51 °C
GAAACCCGAAAGGGTTC (((.(((....)))))),-10.2 kcal/mol,51.5 °C
GATCACTACCGTGATC ((((((....)))))),-41.2 kcal/mol,55.3 °C
GTACTCGAAAGAGGCTAC ((((((....)))..))),-14.3 kcal/mol,37.4 °C
GATCCCGAAAGGGTAATC ((((((....)))..))),-10.8 kcal/mol,31.2 °C
GGTAGTCGAAAGACCACC (((.(((....))).))),-24.7 kcal/mol,45.7 °C
GTTGCCGAAAGGCTAAC ((((((....))).))),-14 kcal/mol,42.3 °C
GGATCCCGAAAGGGTCC (((.(((....)))))),-27.8 kcal/mol,60.1 °C
GGTGGGGGAAACCTCACC ((((.((....)).)))),-39.5 kcal/mol,53.5 °C

Sequence,folding enthalpy [1],Tm [2]
GTTAGCCGAAAGGCAAC (((.(((....)))))),-13.5 kcal/mol,49.3 °C
GACCCAGGAAACCGGGTC (((((.(....).))))),-32.8 kcal/mol,52.9 °C
GTTACGGGAAACCGTGAC ((.((((....)))).)),-29.8 kcal/mol,49.8 °C
GTTGTAGGAAACTACAAC (((((((....))))))),-40.5 kcal/mol,56.1 °C
GGCAGAGGAAACTTTGCC ((((.((....)).)))),-35.5 kcal/mol,48.6 °C
GCCCGTGGAAACACAGGC (((.(((....))).))),-29.8 kcal/mol,50.4 °C
GGTTAAGGAAACCTAACC (((((.(....).))))),-25 kcal/mol,35.2 °C
GTGTGTGGAAACACGTAC ((..(((....)))..)),-11.8 kcal/mol,38.7 °C
GACAAAGGAAACTTTGCC (.(((((....))))).),-21.6 kcal/mol,33.3 °C
GAGGTGCGAAAGCATCTC (((.(((....))).))),-34 kcal/mol,59.3 °C
GATCGTGGAAACATGGTC ((.(.((....)).).)),-20.4 kcal/mol,32.7 °C
GGCCCTGGAAACGGGGTC (.(((.(....).))).),-30.9 kcal/mol,49 °C
GTGACTGGAAACGGTTAC ((.((.(....).)).)),-8.77 kcal/mol,36.9 °C
GCGGTAAGCCGC ((((....)))),-23.3 kcal/mol,57.7 °C
GCAAGTGGAAACACTCGC ((.((((....)))).)),-25.4 kcal/mol,44.3 °C
GGTAGACGAAAGTCGACC (((.(((....))).))),-39.1 kcal/mol,58.1 °C
GGAGCCGAAAGGCAGTCC ((((((....)))..))),-13.2 kcal/mol,36.1 °C
GTTCATCGAAAGATTAAC (((.(((....))).))),-34.2 kcal/mol,32.6 °C
GGACTCCCGAAAGGGTCC (((..(((....)))))),-16.8 kcal/mol,45.3 °C
GGAAAGGGAAACCCTTCC ((((.((....)).)))),-23.1 kcal/mol,40 °C
GATCTTCCAGAAGATC ((((((....)))))),-33.7 kcal/mol,46 °C
GATCCCCGAAAGGGCATC (((.(((....))).))),-14.3 kcal/mol,34.3 °C
GACGGCGAAAGCCCAGTC ((((((....)))..))),-13.1 kcal/mol,41.8 °C
